Assay outcomes: PubChem BioAssay, SRMLSC
HUVEC prolif 384: inhibitors of HUVEC proliferation, primary screen, cell-based, 384-well | actives 1.1% (n = 86,000) | viability, % at 10 µM (by protocol) | CellTiter-Glo luminescence, 72 h; stronger effect = lower value;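 active = viability at or below 30%; inactive = viability above 30%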;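 also: 100% = median luminescence of DMSO-only cell control wells on each plate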
H69AR inhibit: proliferation blockers of H69AR lung cancer cells, primary screen, cell-based, human, 86K library | H69AR lung tumor viability, ATP luminescence, 72 h; stronger effect = lower value | actives 6% (n = 85,000) | AID 598, 2007 | viability, % at 10 µM;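 active = viability at or below 40%; inactive = viability above 40%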;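 also: multidrug resistant small cell line overexpressing MRP-1 efflux transporter; 100% = mean luminescence of untreated control wells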
Lung fibro prol: antiproliferative effect on LL 47 fibroblasts – human, LL 47 cells, CellTiter-Glo luminescence, primary screen; LL 47 human lung fibroblast viability, ATP luminescence; stronger effect = lower value; viability, % at 10 µM; actives 1.1% (n = 85,000);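 active = viability at or below 50% in the single dose screen; inactive = viability above 50%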;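 also: compound exposure lasted 72 h before the ATP readout; 100% = median luminescence of untreated cell-only wells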
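material = human LL 47 lung fibroblast cells | dosing = compounds added from tenfold dosing solution, 0.1% DMSO final | timing = overnight cell rest, 72 h compound treatment at 37 °C | measured by = CellTiter-Glo luminescence measuring cellular ATP | evaluation = % viability versus median cells-only luminescence | control set = cell-only wells, no compound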
PTEN del growth: growth suppression of PTEN-null HCT116, primary screen, cell-based, CellTiter-Glo | HCT116 PTEN-null viability, 60 h; stronger effect = lower value | viability, % at 10 µM | actives 1.2% (n = 140,000);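 active = viability at or below a set limit, 4 SD under the median of all tested compounds, cut at about 3.7% in these data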;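 also: PTEN knockout HCT116 line with beta catenin targeted HCT116 as companion control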
bCat KO growth: primary screen for growth suppressors in beta-catenin knockout HCT116 cells (colon tumor, human) | HCT116 beta-catenin knockout viability, CellTiter-Glo, 60 h; stronger effect = lower value | viability, % at 10 µM | actives 1.5% (n = 140,000) | AID 818, 2007;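 active = viability at or under a set limit, the compound median less 4 SD, cut at about 6% in these data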;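 also: 0% = Hyamine 1622 control at 20 µM and 100% = untreated cell control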
* = called active by the depositor; . = no result given. This excerpt belongs to a sample that is enriched for hits.

SMILES	HUVEC prolif 384	H69AR inhibit	Lung fibro prol	PTEN del growth	bCat KO growth
O=C(Nc1cccc(Cl)c1)N1CCN2C(=O)c3ccccc3C12c1ccccc1 (configuration not stated)	82	85	82	61	80
Cc1ccc(N=Nc2ccc(O)c3ncccc23)cc1	.	.	.	12	18
CC(C)(C)C(=O)NC(=S)NCc1ccccc1	.	.	.	96	92
COc1ccc(OC)c(Nc2ncnc3c2cnn3-c2cccc(C)c2)c1	51	23*	61	26	25
COc1ccc(-c2[nH]c(-c3ccc4c(c3)OCO4)nc2-c2ccccc2)cc1	.	.	.	1.4*	1.3*
Cc1noc(C)c1CSc1nc2ccccc2c(=O)n1-c1ccc(F)cc1F	51	23*	61	20	22
CC1CCN(c2nc3c(c(=O)[nH]c(=O)n3C)n2CC(C)CSc2nnnn2-c2ccccc2)CC1 (configuration not stated)	.	.	.	86	78
CCOC(=O)c1ccc(NC(=O)CN2C(=O)C(C)SC(C)C2=O)cc1 (configuration not stated)	.	.	.	94	97
O=C(Nc1ccc(N2CCOCC2)c(Cl)c1)c1ccc(Br)o1	81	20*	107	100	109
Cc1ccc(C(=O)/C=C/c2ccc(Br)cc2)o1	.	.	.	1.4*	2.2*
CCCCN=C1NC(=O)C(CC(=O)NCCc2ccc(OC)cc2)S1 (configuration not stated)	.	.	.	103	101
O=C(COC(=O)COc1ccccc1)NC1CCCc2ccccc21 (configuration not stated)	.	.	.	93	87
O=C1/C(=C/c2ccc(N3CCOCC3)o2)SC(=Nc2ccccc2)N1CCc1c[nH]c2ccccc12	.	.	.	1.4*	1.4*
Cc1ccc(N(C(=O)CS(=O)CC(=O)Nc2ccc(F)cc2)C(C(=O)NC2CCCCC2)c2ccco2)cc1 (configuration not stated)	.	.	.	62	73
c1ccc(-c2cc3c(ccc4nonc43)nn2)cc1	94	101	.	86	87
COc1cccc(/C=N/NC(=O)c2cc3c(OC)cccc3[nH]2)c1O	.	.	.	2.6*	6.0*
COc1ccc(NS(=O)(=O)c2cc(NC(=O)/C=C/c3ccccc3OC)ccc2N2CCCCC2)cc1	.	.	.	91	95
CN(C)C(=O)c1ccc(NC(=O)c2ccccc2Sc2ccccc2C#N)cc1	.	.	.	96	92
Cn1c(NCc2ccccc2)nc2c1c(=O)n(Cc1ccc(Br)cc1)c(=O)n2C	80	91	99	.	55
CC1=CC(C)(C)Nc2ccc(OC(=O)CN3C(=O)c4ccccc4C3=O)cc21	.	.	.	1.5*	1.4*
O=S(=O)(c1cc(-c2nnc(-c3ccc(Br)cc3)o2)ccc1Br)N1CCCCCC1	77	29*	94	55	42
Cc1ccc(NC(=S)NCCc2ccc(S(N)(=O)=O)cc2)cc1C	.	.	.	82	90
COc1ccc(C2(CNC(=O)c3ccc(OC)c([N+](=O)[O-])c3)CCCCC2)cc1OC	.	.	.	69	73
COc1ccc(OC)c(C(=O)c2oc3ccccc3c2NC(C)=O)c1	88	22*	.	54	60
Cc1cc(C)n(CC(O)Cn2c3ccccc3c3ccccc32)c(=O)n1 (configuration not stated)	100	106	102	104	98
SMILES	HUVEC prolif 384	H69AR inhibit	Lung fibro prol	PTEN del growth	bCat KO growth
CC1=NN(c2ccc(C)cc2)C(=O)/C1=C\C=C\c1ccccc1	.	.	.	3.0*	3.1*
Cc1ccc(C=Nc2ccccc2C(N)=O)cc1	55	22*	54	24	27
CSc1nc(C2CC2)cc(-c2cccs2)c1C#N	30*	8.6*	32*	28	34
Nc1c(N(C(=O)Nc2ccc(Cl)c(Cl)c2)C2CCCC2)c(=O)[nH]c(=O)n1Cc1ccccc1	.	.	.	1.4*	1.4*
COc1cccc(Nc2nc(N)nc(-c3oc4ccccc4c3C)n2)c1	38	17*	65	13	13
Cc1c(C(=O)N(C)Cc2ccccc2)oc2ccc(S(=O)(=O)N3CCCC3)cc12	95	39*	88	72	68
CS(=O)(=O)N(CC(O)Cn1c2ccccc2c2ccccc21)c1ccccc1 (configuration not stated)	81	30*	89	77	81
CC(NC(=O)c1sc2ccccc2c1Cl)C1CCCO1 (configuration not stated)	.	.	.	98	110
On1onc2c3cc(-c4ccccc4)nc3ccc21	40	6.0*	23*	1.2*	1.8*
CC1CCc2c(sc3nc(SCC(=O)NCc4ccco4)nc(N)c23)C1 (configuration not stated)	65	35*	85	35	27
CCOC(=O)c1c(NC(=O)CSc2n[nH]c(CNc3ccccc3)n2)sc(C)c1C	46	31*	74	14	24
COc1ccc(C(=O)Oc2c(CN3CCOCC3)cc(Cl)c3cccnc23)cc1	82	2.4*	47*	3.1*	4.9*
O=S(=O)(c1ccc(Br)c2nsnc12)N1CCOCC1	.	.	.	86	64
CC(C)C(=O)N1CCN(c2ccc(NC(=O)c3ccc4c(c3)OCCO4)cc2Cl)CC1	3.2*	6.2*	19*	1.7*	1.3*
C[C@@H](O)C1NC(=O)[C@H](CCCCN)NC(=O)c2cc([N+](=O)[O-])cc(I)c2NCCC[C@@H](C(N)=O)NC1=O (some centres not stated)	.	.	.	100	94
Cc1cc(C)c(C(=O)COc2cccnc2[N+](=O)[O-])cc1C	85	1.1*	79	73	79
Cc1sc2nc(CN3CCC(C)CC3)nc(Cl)c2c1C	.	.	.	0.8*	0.9*
c1cc2c(cc1C1CCCCC1)c1c3n2CCN=C3CCC1	2.1*	0.2*	66	10	2.1*
C=C(C)CN1CCN(S(=O)(=O)c2ccc(C)c(N(C)S(=O)(=O)c3ccc(C)cc3)c2C)CC1	.	.	.	66	70
C=CCn1c(SCc2ccc(C#N)cc2)nnc1-c1ccc(C)cc1	107	79	107	82	71
COc1cccc(C(=O)OCC(=O)Nc2cc(C)c(C)cc2[N+](=O)[O-])c1	.	.	.	95	88
Cc1nc(Cl)c(C(=O)NC(C)(C)C)c(C)c1Cl	.	.	.	102	93
c1ccc(-c2nc(N3CCOCC3)c3ccccc3n2)nc1	89	26*	86	3.3*	7
